Rin1 Abl inh: blocks binding of human Rin1 to Abl; P00519+Q13671; inhibition, % at 7.35 µM; AID 588664; TR-FRET Rin1/Abl binding, biochemical; 0.4% of 360,000 active; in the data active means inhibition above about 5%, passing the limit was not always enough
Target sequence (P00519 whole entry, looked up): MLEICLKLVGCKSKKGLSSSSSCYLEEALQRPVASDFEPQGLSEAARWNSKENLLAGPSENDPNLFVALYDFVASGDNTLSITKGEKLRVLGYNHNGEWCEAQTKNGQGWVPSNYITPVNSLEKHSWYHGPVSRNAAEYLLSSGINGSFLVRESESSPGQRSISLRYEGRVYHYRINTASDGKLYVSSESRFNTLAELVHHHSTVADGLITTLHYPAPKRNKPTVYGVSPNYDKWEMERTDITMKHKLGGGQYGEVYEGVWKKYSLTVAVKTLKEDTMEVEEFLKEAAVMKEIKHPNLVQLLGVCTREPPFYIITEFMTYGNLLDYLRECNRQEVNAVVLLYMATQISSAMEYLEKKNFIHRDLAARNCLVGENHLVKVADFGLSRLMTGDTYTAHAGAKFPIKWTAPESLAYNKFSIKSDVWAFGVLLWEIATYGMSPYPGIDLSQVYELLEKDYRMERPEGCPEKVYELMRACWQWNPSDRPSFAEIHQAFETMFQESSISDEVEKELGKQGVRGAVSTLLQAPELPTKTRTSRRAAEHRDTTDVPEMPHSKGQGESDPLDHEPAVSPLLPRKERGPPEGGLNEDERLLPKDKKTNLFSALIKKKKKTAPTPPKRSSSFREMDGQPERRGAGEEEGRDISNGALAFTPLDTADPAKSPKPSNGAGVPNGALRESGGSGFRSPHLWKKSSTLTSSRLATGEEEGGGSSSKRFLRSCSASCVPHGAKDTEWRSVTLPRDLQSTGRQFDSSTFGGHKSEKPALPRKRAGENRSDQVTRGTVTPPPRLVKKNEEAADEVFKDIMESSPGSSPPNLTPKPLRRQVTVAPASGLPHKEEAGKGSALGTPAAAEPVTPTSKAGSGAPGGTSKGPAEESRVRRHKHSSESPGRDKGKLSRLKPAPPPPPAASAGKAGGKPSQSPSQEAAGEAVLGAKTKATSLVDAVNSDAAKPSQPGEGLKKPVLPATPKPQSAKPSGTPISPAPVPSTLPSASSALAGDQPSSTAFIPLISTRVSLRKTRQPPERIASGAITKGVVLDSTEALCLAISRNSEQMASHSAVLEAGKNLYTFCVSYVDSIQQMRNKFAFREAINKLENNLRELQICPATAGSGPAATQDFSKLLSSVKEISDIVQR
Target sequence (Q13671 whole entry, looked up): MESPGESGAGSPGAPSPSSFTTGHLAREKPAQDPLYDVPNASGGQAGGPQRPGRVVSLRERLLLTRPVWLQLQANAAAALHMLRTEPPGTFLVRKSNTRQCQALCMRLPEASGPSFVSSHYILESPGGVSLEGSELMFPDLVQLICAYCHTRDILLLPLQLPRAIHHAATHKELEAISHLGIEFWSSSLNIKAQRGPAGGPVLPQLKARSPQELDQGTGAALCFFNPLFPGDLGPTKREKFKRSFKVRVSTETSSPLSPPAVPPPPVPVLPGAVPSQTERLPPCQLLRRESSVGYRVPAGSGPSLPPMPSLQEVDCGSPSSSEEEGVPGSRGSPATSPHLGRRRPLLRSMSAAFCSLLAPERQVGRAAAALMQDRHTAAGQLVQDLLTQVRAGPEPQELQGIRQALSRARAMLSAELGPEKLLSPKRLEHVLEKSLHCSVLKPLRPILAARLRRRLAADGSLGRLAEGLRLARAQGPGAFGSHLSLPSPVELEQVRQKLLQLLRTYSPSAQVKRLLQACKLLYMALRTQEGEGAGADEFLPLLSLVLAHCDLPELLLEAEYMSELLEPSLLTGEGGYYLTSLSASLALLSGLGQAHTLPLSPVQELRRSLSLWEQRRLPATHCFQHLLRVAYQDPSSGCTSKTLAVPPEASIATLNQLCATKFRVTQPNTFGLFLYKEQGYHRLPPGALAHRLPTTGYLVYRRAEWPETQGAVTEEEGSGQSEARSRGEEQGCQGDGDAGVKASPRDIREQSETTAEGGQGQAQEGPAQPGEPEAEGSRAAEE
SUMO HTRF inh: blocks human SUMOylation mediated by UBC9 | HTRF SUMOylation assay, SAE1/SAE2 + UBC9, in vitro | inhibition, % at 35 µM | 0.36% of 290,000 active | AID 2006; in the data active means inhibition above about 50%, passing the limit was not always enough
PREPL inh: inhibitors of human prolyl oligopeptidase-like enzyme PREPL. Q4J6C6. recombinant PREPL, fluorescence polarization activity-based probe. inhibition, % at 5.96 µM. 0.68% of 320,000 active. AID 2751; in the data active means inhibition above about 43%;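 further: 0% = enzyme with DMSO and 100% = wells lacking enzyme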
ALR inh: inhibitors of human sulfhydryl oxidase ALR | AID 485317 | purified ALR, DTT oxidation, H2O2 HRP-luminol luminescence | inhibition, % (no concentration beside the values) | 3.8% of 290,000 active;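 active means mean replicate inhibition above about 79%, with every replicate also reaching it, limit read from the data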
UBC13 polyUb: inhibitors of human UBC13 polyubiquitin chain formation. P61088. TR-FRET. inhibition, % at 20 µM. 0.47% of 330,000 active; in the data active means inhibition above about 45%, passing the limit was not always enough
RBBP9 inh: human RBBP9 hydrolase inhibition | O75884 | recombinant RBBP9, FP-Rh probe fluorescence polarization | inhibition, % at 7.94 µM | 0.2% of 220,000 active | AID 1515;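 active means inhibition above the campaign mean of all tested compounds plus 3 SD, cut at about 14% in these data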;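 further: plate controls were DMSO wells with RBBP9 for no effect and wells lacking RBBP9 protein for full effect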
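System: RBBP9 protein / Quantity: 2.5 µM RBBP9 dispensing solution, before mixing / Also added: Serine-hydrolase probe FP-Rh, 375 nM pre-mixing / Dosing: 7.94 µM single dose, 0.794% DMSO / Timing: enzyme-compound preincubation 30 min, then probe labeling 45 min, 25 °C / Signal: FP readout at 525/598 nm / Controls: DMSO-treated enzyme wells and wells lacking RBBP9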
* marks the source's active call; other numbers are inactive results. The list is not random: actives were taken first. Their share in the collection is about 4.3%.

Screening O=[N+]([O-])c1ccc2nc(CCCc3nc4ccc([N+](=O)[O-])cc4[nH]3)[nH]c2c1 returned Rin1 Abl inh 0, SUMO HTRF inh 69*, PREPL inh 0, ALR inh 0, UBC13 polyUb 3 and RBBP9 inh -5.
Screening O=c1oc2c(CN3CCOCC3)c(O)ccc2c2c1CCC2 returned Rin1 Abl inh -4, SUMO HTRF inh 27, PREPL inh 8, ALR inh 13, UBC13 polyUb 3 and RBBP9 inh -6.
CCCCn1c(NC(=O)c2ccccc2Cl)c(C#N)c2nc3ccccc3nc21 was read as Rin1 Abl inh 5, PREPL inh 38, ALR inh 21, UBC13 polyUb -23 and RBBP9 inh -10.
Screening O=CN1CCN(C(C(=O)NC2CCCCC2)c2ccc(Cl)cc2)CC1 (centres undefined) returned Rin1 Abl inh 1, PREPL inh 23 and UBC13 polyUb -3.
`Cc1ccc(S(=O)(=O)NC(=O)C2(C)CCN2C(=O)CC2CCCC2)nc1` (centres undefined) gave Rin1 Abl inh -4.
For Cc1ccc(S(=O)(=O)c2nc(NN(C)C)sc2Cl)cc1 the results were Rin1 Abl inh 0, SUMO HTRF inh -1, PREPL inh 5, ALR inh 97*, UBC13 polyUb -13 and RBBP9 inh -8.
`Cc1c(N=C2NN=C(c3ccc(Cl)cc3)CS2)c(=O)n(-c2ccccc2)n1C` gave Rin1 Abl inh -1, SUMO HTRF inh 8, PREPL inh 10, ALR inh 97*, UBC13 polyUb -10 and RBBP9 inh -2.
For Cc1cc(=O)[nH]c(S/C=C/c2ccccc2)n1 the results were Rin1 Abl inh -2, SUMO HTRF inh -8, PREPL inh 7, ALR inh 98*, UBC13 polyUb 16 and RBBP9 inh -3.
For Cc1sc2nc(CSCC(=O)Nc3ccc(C(=O)N(C)C)cc3)[nH]c(=O)c2c1C the results were Rin1 Abl inh 4, PREPL inh 6, ALR inh 99* and UBC13 polyUb 13.
`CCN(CC)Cc1ccccc1CNC(=O)c1cccc(S(=O)(=O)Nc2ccc3c(c2)OCO3)c1` gave Rin1 Abl inh 1, PREPL inh 13, ALR inh -7 and UBC13 polyUb 9.
Screening CC(=O)N1CCN=C1SCc1c(F)cccc1Cl returned Rin1 Abl inh 1, SUMO HTRF inh 20, PREPL inh 10, ALR inh 98*, UBC13 polyUb 6 and RBBP9 inh -2.
For COc1ccccc1/C=C/C=N/n1c(-c2cc(C)[nH]n2)n[nH]c1=S the results were Rin1 Abl inh -2, SUMO HTRF inh 6, PREPL inh 2, ALR inh inconclusive, UBC13 polyUb -15 and RBBP9 inh -6.
CCOC(=O)N1CCN(C(=O)CSCc2ccc(Br)cc2)CC1 was read as Rin1 Abl inh 5, SUMO HTRF inh 11, PREPL inh 10, ALR inh -21, UBC13 polyUb 18 and RBBP9 inh -2.
For CN(C)c1cccc(-c2cc(Nc3ccc(C(C)(C)C)cc3)ncn2)c1 the results were Rin1 Abl inh 0.
`C=CCNC(=O)c1ccccc1S(=O)c1ccccc1C#N` (centres undefined) gave Rin1 Abl inh -2, SUMO HTRF inh 32, PREPL inh 8, ALR inh 99*, UBC13 polyUb 5 and RBBP9 inh 2.
Screening Cc1cc(=O)[nH]c(N/N=C/c2ccc(Cl)cc2Cl)n1 returned Rin1 Abl inh 0, SUMO HTRF inh 15, PREPL inh 1, ALR inh -6 and UBC13 polyUb -5.
O=C(OCCN1C(=O)c2ccccc2C1=O)c1ccco1 was read as Rin1 Abl inh -9, SUMO HTRF inh 11, PREPL inh 1, ALR inh 0, UBC13 polyUb 2 and RBBP9 inh 5.
For Cc1ccc(N2CCN(C(=O)N3CCCC3)CC2)cc1Cl the results were Rin1 Abl inh -1, SUMO HTRF inh 6, PREPL inh 25, ALR inh 98*, UBC13 polyUb 6 and RBBP9 inh 8.
Screening O=C(O)COc1ccc2c(c1)O/C(=C\c1ccco1)C2=O returned Rin1 Abl inh 1, SUMO HTRF inh 43, PREPL inh 11 and UBC13 polyUb -2.
`O=C(CCn1cnc2ccccc21)N/N=C/c1ccc(O)cc1` gave Rin1 Abl inh 4, SUMO HTRF inh 13, PREPL inh -1, ALR inh 99*, UBC13 polyUb -6 and RBBP9 inh 7.
Cc1cccc(OCc2nnc(-c3ccc(F)cc3)o2)c1 was read as Rin1 Abl inh 3, PREPL inh 6 and UBC13 polyUb 1.
Cc1ccc(-c2nc(CS(=O)CC(=O)NCCN3CCCCC3C)c(C)o2)cc1 (centres undefined) was read as Rin1 Abl inh 1, SUMO HTRF inh -9, PREPL inh 30, ALR inh 98* and UBC13 polyUb 10.
Cc1ccc(S(=O)(=O)N2CCCC(C(=O)O)C2)s1 (centres undefined) was read as Rin1 Abl inh -2, SUMO HTRF inh 2, PREPL inh 9, ALR inh 87*, UBC13 polyUb 6 and RBBP9 inh -4.
CN(C)c1ccc(NC(=O)C[n+]2ccccc2)cc1 was read as Rin1 Abl inh -3, SUMO HTRF inh -8, PREPL inh 3, ALR inh 99* and UBC13 polyUb 6.
For COC(=O)C[C@@H]1C[C@@H]2c3cc(NS(=O)(=O)c4ccc(F)cc4)ccc3O[C@@H]2[C@H](CO)O1 the results were Rin1 Abl inh 0.
Screening CC(=O)OC(C(=O)NCc1ccco1)c1ccncc1 (centres undefined) returned Rin1 Abl inh -1, SUMO HTRF inh 8, PREPL inh 17, ALR inh 2, UBC13 polyUb -7 and RBBP9 inh -7.
For Fc1ccc(-n2c(-c3ccc4c(c3)OCO4)n[nH]c2=S)cc1Cl the results were Rin1 Abl inh 0, SUMO HTRF inh 4, PREPL inh 4, ALR inh 96*, UBC13 polyUb -10 and RBBP9 inh -12.
For CCOC(=O)CC[C@H](NC(=O)Cn1cnc2c(SC)nc(N)nc21)C(=O)OCC the results were Rin1 Abl inh 0, PREPL inh 7 and UBC13 polyUb 3.
For Cc1ccc(C)c(NS(=O)(=O)c2cc(C(=O)NCc3ccncc3)ccc2C)c1 the results were Rin1 Abl inh 6, SUMO HTRF inh 5, PREPL inh 6, ALR inh 2 and UBC13 polyUb 9.
`O=C(/C(=N/N=C/c1ccc(O)c(O)c1O)c1ccccc1)c1ccccc1` gave Rin1 Abl inh 12*, SUMO HTRF inh 35, PREPL inh 22, ALR inh 99*, UBC13 polyUb -45 and RBBP9 inh -4.
O=C(COc1ccc2oc(-c3ccco3)cc(=O)c2c1)N1CCCCC1 was read as Rin1 Abl inh -4, SUMO HTRF inh 52*, PREPL inh 8, ALR inh -7, UBC13 polyUb 21 and RBBP9 inh -6.

Source: PubChem
